Source: ChEMBL document CHEMBL4428090, “Modeling, Synthesis, and Biological Evaluation of Potential Retinoid X Receptor (RXR)-Selective Agonists: Analogues of 4-[1-(3,5,5,8,8-Pentamethyl-5,6,7,8-tetrahydro-2-naphthyl)ethynyl]benzoic Acid (Bexarotene) and 6-(Ethyl(5,5,8,8-tetrahydronaphthalen-2-yl)amino)nicotinic Acid (NEt-TMN)” (J Med Chem, 2016)
The source made the active and inactive calls. The calls are words filed in the database; no cut-off is given here.

What was measured:
Homo sapiens = species: Homo sapiens; experiment: Selectivity index, ratio of agonist activity at human RARalpha expressed in HEK293 cells assessed as increase in RARE-mediated transcription relative to bexarotene to agonist activity at human RXRalpha expressed in human HCT116 cells assessed as increase in RXRE-mediated transcription relative to bexarotene; assay type: cell-based
Summary of the method: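 HEK293 cells (60,000/well) transfected for 24 h with 250 ng pTK-DR5(X2)-Luc, 25 ng human RARα and 20 ng renilla. Treated 24 h at 100 nM; activity expressed as a percentage of all-trans-retinoic acid. This RARE activity is divided by 100 nM RXRE activity, with the bexarotene ratio set to 1.0.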

Retinoid X receptor = molecular target: T1, Retinoid X receptor (Homo sapiens, UniProt P28702+P48443+P19793); experiment: Agonist activity at human RXR binding domain and activation domain expressed in human HCT116 cells assessed as rexinoid activity incubated for 24 hrs by luciferase reporter gene based mammalian two-hybrid assay; assay type: cell-based
T1 sequence (P28702 whole entry): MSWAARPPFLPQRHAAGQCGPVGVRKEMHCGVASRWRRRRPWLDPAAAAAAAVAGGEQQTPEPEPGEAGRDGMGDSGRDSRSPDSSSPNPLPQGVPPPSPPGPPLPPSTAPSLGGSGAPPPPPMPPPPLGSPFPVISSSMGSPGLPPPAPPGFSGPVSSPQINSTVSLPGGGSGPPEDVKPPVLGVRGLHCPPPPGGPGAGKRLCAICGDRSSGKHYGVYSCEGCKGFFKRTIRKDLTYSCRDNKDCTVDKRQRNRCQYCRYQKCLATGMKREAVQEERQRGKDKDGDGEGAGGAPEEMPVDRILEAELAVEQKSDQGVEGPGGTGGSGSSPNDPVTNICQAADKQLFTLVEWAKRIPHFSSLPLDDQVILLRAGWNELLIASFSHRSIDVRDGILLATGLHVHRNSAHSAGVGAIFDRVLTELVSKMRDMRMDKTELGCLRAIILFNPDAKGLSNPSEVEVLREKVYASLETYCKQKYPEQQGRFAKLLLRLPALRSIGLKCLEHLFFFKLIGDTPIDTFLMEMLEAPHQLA
T1 sequence (P48443 whole entry): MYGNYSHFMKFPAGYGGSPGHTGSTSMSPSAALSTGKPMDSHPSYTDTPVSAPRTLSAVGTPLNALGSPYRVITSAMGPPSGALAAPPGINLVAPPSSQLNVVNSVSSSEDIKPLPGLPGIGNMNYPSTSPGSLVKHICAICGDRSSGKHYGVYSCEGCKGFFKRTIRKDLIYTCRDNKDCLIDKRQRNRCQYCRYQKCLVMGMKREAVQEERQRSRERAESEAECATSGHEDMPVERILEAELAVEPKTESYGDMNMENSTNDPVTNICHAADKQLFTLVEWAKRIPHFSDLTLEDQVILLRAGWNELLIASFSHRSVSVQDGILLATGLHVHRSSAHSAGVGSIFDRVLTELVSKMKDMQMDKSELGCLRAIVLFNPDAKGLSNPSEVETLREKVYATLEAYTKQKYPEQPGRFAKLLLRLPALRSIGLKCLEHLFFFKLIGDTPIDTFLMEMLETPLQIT
T1 sequence (P19793 whole entry): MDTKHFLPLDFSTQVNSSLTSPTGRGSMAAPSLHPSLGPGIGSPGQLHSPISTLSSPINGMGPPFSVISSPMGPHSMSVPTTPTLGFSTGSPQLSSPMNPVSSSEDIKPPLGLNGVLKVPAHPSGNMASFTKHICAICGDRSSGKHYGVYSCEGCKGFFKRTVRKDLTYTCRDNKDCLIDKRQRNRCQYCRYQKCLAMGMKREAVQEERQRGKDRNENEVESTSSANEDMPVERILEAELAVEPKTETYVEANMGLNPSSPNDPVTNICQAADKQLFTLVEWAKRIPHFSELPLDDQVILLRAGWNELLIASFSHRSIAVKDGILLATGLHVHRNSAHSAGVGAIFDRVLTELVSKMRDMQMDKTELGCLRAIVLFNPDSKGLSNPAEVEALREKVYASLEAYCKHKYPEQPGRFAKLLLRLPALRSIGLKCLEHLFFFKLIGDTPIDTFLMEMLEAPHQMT

[1] = molecular target: T2, Retinoid X receptor (Homo sapiens) (UniProt P28702+P48443+P19793); experiment: Agonist activity at human RXR binding domain and activation domain expressed in human HCT116 cells assessed as rexinoid activity at 25 nM incubated for 24 hrs by luciferase reporter gene based mammalian two-hybrid assay relative to bexarotene; assay type: cell-based
Summary of the method: (§1)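 HCT-116 cells plated overnight (80,000/well, DMEM with 10% FBS), co-transfected for 24 h with human RXR binding-domain (bait) and activation-domain (prey) vectors, pFR-Luc Gal4 reporter and renilla control. Treated 24 h at 25, 100 or 1000 nM final; vehicle ethanol or DMSO 0.1%. Dual-luciferase read-out. Three independent assays in triplicate; bexarotene set to 100%.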

[2] = molecular target: T2, Retinoid X receptor (Homo sapiens); experiment: Agonist activity at human RXR binding domain and activation domain expressed in human HCT116 cells assessed as rexinoid activity at 100 nM incubated for 24 hrs by luciferase reporter gene based mammalian two-hybrid assay relative to bexarotene; assay type: cell-based; summary of the method: as §1
[3] = molecular target: T2, Retinoid X receptor (Homo sapiens); experiment: Agonist activity at human RXR binding domain and activation domain expressed in human HCT116 cells assessed as rexinoid activity at 1000 nM incubated for 24 hrs by luciferase reporter gene based mammalian two-hybrid assay relative to bexarotene; assay type: cell-based; summary of the method: as §1
[4] = molecular target: T2, Retinoid X receptor (Homo sapiens); experiment: Antagonist activity against human RXR binding domain and activation domain expressed in human HCT116 cells assessed as reduction in bexarotene-induced rexinoid activity incubated for 24 hrs by luciferase reporter gene based mammalian two-hybrid assay; assay type: cell-based
[5] = molecular target: T3, Retinoic acid receptor RXR-alpha (Homo sapiens) (UniProt P19793); experiment: Agonist activity at human RXRalpha expressed in human HCT116 cells assessed as increase in RXRE-mediated transcription incubated for 24 hrs by RXRE luciferase reporter gene assay; assay type: cell-based
T3 sequence (whole entry): T1 sequence (P19793 whole entry)

[6] = molecular target: T4, Retinoic acid receptor RXR-alpha/oxysterols receptor LXR-alpha (Homo sapiens, UniProt P19793+Q13133); experiment: Agonist activity at human RXRalpha/LXRalpha expressed in human HCT116 cells assessed as reduction in SREBP-mediated transcription activity at 100 nM incubated for 24 hrs by luciferase reporter gene assay relative to bexarotene; assay type: cell-based; conditions: 0.1 µM
T4 sequence (P19793 whole entry): T1 sequence (P19793 whole entry)
T4 sequence (Q13133 whole entry): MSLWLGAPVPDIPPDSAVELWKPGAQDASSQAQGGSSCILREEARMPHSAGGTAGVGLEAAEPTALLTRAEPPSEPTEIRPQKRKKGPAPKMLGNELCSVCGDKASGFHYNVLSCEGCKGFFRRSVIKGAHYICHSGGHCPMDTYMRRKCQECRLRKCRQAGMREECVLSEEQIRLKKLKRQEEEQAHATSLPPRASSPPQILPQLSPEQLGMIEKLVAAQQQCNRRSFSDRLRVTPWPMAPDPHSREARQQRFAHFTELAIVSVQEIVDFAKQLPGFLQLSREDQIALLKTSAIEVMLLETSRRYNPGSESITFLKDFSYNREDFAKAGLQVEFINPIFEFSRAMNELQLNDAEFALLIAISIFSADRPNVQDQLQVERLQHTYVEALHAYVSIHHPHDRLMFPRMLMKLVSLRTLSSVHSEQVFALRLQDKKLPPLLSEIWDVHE
Summary of the method: (§2)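 HCT116 cells co-transfected for 24 h with 100 ng pBP1c(6500)-Luc (about 6500 bp murine SREBP-1c promoter), 10 ng human LXRα and 20 ng renilla. Treated 24 h with compound at 100 nM, alone or with 100 nM TO901317. Luciferase output. Three independent assays in triplicate; bexarotene = 100%.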

[7] = Mutagenicity in Saccharomyces cerevisiae D7 assessed as induction of mutagenesis by measuring forward and reverse mutations up to 0.1 mg/mL; assay type: toxicity
[8] = molecular target: T3, Retinoic acid receptor RXR-alpha (Homo sapiens); experiment: Agonist activity at human RXRalpha expressed in human HCT116 cells assessed as increase in RXRE-mediated transcription at 25 nM incubated for 24 hrs by RXRE luciferase reporter gene assay relative to bexarotene; assay type: cell-based
Summary of the method: (§3)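 HCT-116 cells (80,000/well) co-transfected for 24 h with 250 ng RXRE-luciferase reporter (DR1 element from the rat cellular retinol binding protein II gene), 25 ng pSG5-human RXRα and 20 ng renilla. Dosed 24 h at 25, 100 or 1000 nM final; ethanol or DMSO vehicle 0.1%. Dual-luciferase read-out. Three independent assays in triplicate; bexarotene = 100%.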

[9] = molecular target: T3, Retinoic acid receptor RXR-alpha (Homo sapiens); experiment: Agonist activity at human RXRalpha expressed in human HCT116 cells assessed as increase in RXRE-mediated transcription at 100 nM incubated for 24 hrs by RXRE luciferase reporter gene assay relative to bexarotene; assay type: cell-based; summary of the method: as §3
[10] = molecular target: T3, Retinoic acid receptor RXR-alpha (Homo sapiens); experiment: Agonist activity at human RXRalpha expressed in human HCT116 cells assessed as increase in RXRE-mediated transcription at 1000 nM incubated for 24 hrs by RXRE luciferase reporter gene assay relative to bexarotene; assay type: cell-based; summary of the method: as §3
[11] = molecular target: T4, Retinoic acid receptor RXR-alpha/oxysterols receptor LXR-alpha; experiment: Agonist activity at human RXRalpha/LXRalpha expressed in human HCT116 cells assessed as reduction in SREBP-mediated transcription activity at 100 nM incubated for 24 hrs by luciferase reporter gene assay in presence of 100 nM LXR agonist TO901317 relative to bexarotene; assay type: cell-based; design: scale not given: the % may be the effect or the level left; conditions: 0.1 µM; summary of the method: as §2
[12] = Lipid risk index, ratio of agonist activity at human RXRalpha/LXRalpha expressed in human HCT116 cells assessed as reduction in SREBP-mediated transcription activity to agonist activity at human RXRalpha expressed in human HCT116 cells assessed as increase in RXRE-mediated transcription
Summary of the method: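 Lipid risk index: SREBP-promoter luciferase activity (HCT116, LXRα-transfected, 100 nM compound with or without 100 nM TO901317, 24 h) divided by RXRE activity at 100 nM. The SREBP:RXRE ratio for bexarotene is set to 1.0.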

HuT78 = experiment: Growth inhibition of human HUT78 cells at 200 nM incubated for 72 hrs by MTS assay relative to bexarotene; assay type: functional; conditions: HuT78, 72 h, read-out: GI
Summary of the method: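 Hut78 cells in RPMI with 10% FBS at 37°C, 5% CO2. Plated 7,500 cells/well and immediately dosed at 200 nM for 72 h. MTS read at A490; percent inhibition with media control set to 0.0, compared with bexarotene set to 100%. Mean of three independent experiments.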

EC50 (Retinoid X receptor) [µM]	Activity [1] [%]	Activity [2]	Activity [3]	Activity [4]	Activity [5]	Activity [6]	fold change (FC) [1]	Activity [8] [%]	Activity [9] [%]	Activity [10] [%]	Activity [11] [%]	Compound	Ratio (Homo sapiens)	Activity [7]	Ratio [12]	inhibition of growth at 0.2 µM (HuT78) [%]
												CC1=C(/C=C/C(C)=C/C=C/C(C)=C/C(=O)O)C(C)(C)CCC1	9.5			
> 80	0.6	inactive	inactive	Dose-dependent effect	inactive	Not Active						Cc1cc2c(cc1C(=O)c1ccc(S(=O)(=O)O)cc1)C(C)(C)CCC2(C)C		Non-Toxic		
0.0138		135 to 146%	35 to 58%			Active	2	27 to 66	68 to 89	20 to 43	13 to 17	CCN(c1ccc(C(=O)O)cn1)c1cc2c(cc1C)C(C)(C)CCC2(C)C		Non-Toxic	0.49 - 0.51	> 85
18.2	0.8	inactive	17%	Dose-dependent effect	inactive	Not Active						C=C(c1ccc(S(=O)(=O)O)cc1)c1cc2c(cc1C)C(C)(C)CCC2(C)C		Non-Toxic		
